From ChEMBL document CHEMBL1137772, “Site-activated multifunctional chelator with acetylcholinesterase and neuroprotective-neurorestorative moieties for Alzheimer's therapy” (J Med Chem, 2009)
Activity calls are given as the source filed them. No cut-off for these calls is given here.

Tests used:
[1] = species: Rattus norvegicus; assay: Selectivity ratio of IC50 for BuChE to IC50 for AChE in Wistar rat brain homogenates; type: tissue-based
How it was run: (§1)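 Modified Ellman method on rat brain homogenate enzymes, with acetylthiocholine as AChE substrate and butyrylthiocholine as BuChE substrate. For concentration–response, enzymes were preincubated with inhibitor for 3 h, and IC50 was obtained by nonlinear curve fitting. Mean ± SEM of three to five independent experiments, each in triplicate. The 1 µM AChE inhibition was followed as a time course.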

[2] = test system: SH-SY5Y; assay: Cytotoxicity against human SH-SY5Y cells assessed as decrease in cell viability at 50 uM after 48 hrs by MTT assay relative to control; type: cell-based
How it was run: (§2)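 Human SH-SY5Y neuroblastoma cells were exposed to compound for 48 h, and viability was read by MTT assay. Mean ± SEM of three independent experiments.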

[3] = target: Butyrylcholinesterase (Rattus norvegicus) (UniProt Q9JKC1); assay: Inhibition of BuChE in Wistar rat brain homogenates at 1 uM by Ellman's method; type: tissue-based; conditions: TDE = time-dependent effect
[4] = test system: SH-SY5Y; assay: Cytotoxicity against human SH-SY5Y cells assessed as cell viability at 1 uM after 48 hrs by MTT assay relative to control; type: cell-based; how it was run: as §2
[5] = test system: SH-SY5Y; assay: Cytotoxicity against human SH-SY5Y cells assessed as decrease in cell viability at 25 uM after 48 hrs by MTT assay relative to control; type: cell-based; how it was run: as §2
[6] = target: Acetylcholinesterase (Electrophorus electricus) (UniProt O42275); assay: […] of electric eel AChE-mediated drug hydrolysis assessed as release of HLA20-copper complex at 0.2 mM by UV visible spectroscopy in presence of CuSO4
How it was run: (§3)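 UV/vis absorption spectra were recorded in 5% NH4Ac, pH 7. Prochelator (0.2 mM) was activated before adding CuSO4 or FeSO4 (0.2 mM).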

[7] = test system: SH-SY5Y; assay: Cytotoxicity against human SH-SY5Y cells assessed as decrease in cell viability at 10 uM after 48 hrs by MTT assay relative to control; type: cell-based; how it was run: as §2
[8] = target: T1, Acetylcholinesterase (Rattus norvegicus) (UniProt P37136); assay: Inhibition of AChE in Wistar rat brain homogenates at 1 uM by Ellman's method; type: tissue-based; conditions: TDE = time-dependent effect; how it was run: as §1
T1 sequence (whole entry): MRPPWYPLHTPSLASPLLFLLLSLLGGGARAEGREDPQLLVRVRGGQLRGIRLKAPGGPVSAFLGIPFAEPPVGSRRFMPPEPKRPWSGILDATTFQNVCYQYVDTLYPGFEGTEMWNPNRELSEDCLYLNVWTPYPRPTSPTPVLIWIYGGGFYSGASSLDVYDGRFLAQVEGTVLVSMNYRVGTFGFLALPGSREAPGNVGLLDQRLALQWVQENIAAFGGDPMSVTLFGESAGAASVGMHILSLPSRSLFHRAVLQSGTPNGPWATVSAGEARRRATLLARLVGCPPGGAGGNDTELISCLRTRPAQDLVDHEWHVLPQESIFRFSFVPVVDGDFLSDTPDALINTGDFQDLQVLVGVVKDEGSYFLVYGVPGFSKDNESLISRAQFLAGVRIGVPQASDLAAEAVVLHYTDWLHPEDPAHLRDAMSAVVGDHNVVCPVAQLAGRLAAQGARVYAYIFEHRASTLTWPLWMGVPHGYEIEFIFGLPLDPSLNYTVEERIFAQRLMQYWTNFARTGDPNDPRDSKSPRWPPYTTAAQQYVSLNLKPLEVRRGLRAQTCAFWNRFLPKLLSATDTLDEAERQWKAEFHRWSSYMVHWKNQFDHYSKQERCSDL

[9] = target: Acetylcholinesterase (Electrophorus electricus) (UniProt O42275); assay: Induction of electric eel AChE-mediated drug hydrolysis assessed as release of HLA20-iron complex at 0.2 mM by UV visible spectroscopy in presence of FeSO4; how it was run: as §3
[10] = target: Butyrylcholinesterase (Rattus norvegicus, UniProt Q9JKC1); assay: Inhibition of BuChE in Wistar rat brain homogenates by Ellman's method; type: tissue-based; how it was run: as §1
[11] = target: T2, Acetylcholinesterase (Rattus norvegicus, UniProt P37136); assay: Inhibition of AChE in Wistar rat brain homogenates by Ellman's method; type: tissue-based; how it was run: as §1
T2 sequence (P37136 whole entry): T1 sequence (whole entry)

Sequence of Acetylcholinesterase (Electrophorus electricus) (O42275 24-633 limits assumed): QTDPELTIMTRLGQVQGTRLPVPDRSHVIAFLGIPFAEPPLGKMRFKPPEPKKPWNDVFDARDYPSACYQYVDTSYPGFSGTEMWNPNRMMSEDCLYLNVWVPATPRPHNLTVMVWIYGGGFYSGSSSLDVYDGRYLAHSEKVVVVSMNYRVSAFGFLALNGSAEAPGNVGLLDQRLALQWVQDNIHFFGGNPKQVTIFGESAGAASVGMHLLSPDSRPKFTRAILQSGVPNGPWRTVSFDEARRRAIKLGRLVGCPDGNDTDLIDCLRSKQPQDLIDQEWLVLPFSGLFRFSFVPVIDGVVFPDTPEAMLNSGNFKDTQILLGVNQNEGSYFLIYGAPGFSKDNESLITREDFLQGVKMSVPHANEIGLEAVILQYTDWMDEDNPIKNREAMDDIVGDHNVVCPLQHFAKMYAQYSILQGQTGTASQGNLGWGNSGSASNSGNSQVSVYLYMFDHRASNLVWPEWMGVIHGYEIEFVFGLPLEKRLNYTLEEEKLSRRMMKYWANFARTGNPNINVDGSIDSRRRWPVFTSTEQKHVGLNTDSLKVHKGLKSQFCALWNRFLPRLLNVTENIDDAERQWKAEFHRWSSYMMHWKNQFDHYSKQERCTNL
Sequence of Butyrylcholinesterase (Rattus norvegicus) (Q9JKC1 as listed by the source): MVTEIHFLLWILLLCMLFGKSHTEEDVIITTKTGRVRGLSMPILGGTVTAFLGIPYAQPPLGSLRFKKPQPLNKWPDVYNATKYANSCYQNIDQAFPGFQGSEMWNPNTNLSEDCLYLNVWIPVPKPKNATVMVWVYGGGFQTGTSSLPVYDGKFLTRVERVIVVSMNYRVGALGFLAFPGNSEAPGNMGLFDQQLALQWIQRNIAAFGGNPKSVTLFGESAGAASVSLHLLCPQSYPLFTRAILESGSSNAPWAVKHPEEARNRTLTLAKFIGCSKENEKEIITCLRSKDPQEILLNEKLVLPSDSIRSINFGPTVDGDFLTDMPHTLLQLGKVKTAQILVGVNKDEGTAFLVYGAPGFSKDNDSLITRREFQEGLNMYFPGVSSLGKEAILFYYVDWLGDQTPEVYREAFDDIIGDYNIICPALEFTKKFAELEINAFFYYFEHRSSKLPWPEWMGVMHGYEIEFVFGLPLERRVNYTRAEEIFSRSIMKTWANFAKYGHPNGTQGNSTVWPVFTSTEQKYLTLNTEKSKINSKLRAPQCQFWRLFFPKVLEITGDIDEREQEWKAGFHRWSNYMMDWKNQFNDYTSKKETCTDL
Sequence of Butyrylcholinesterase (Q9JKC1 whole entry): as the sequence (Q9JKC1 as listed by the source) above

SMILES	Ratio IC50 [1]	Activity [2]	Activity [3]	Activity [4]	Activity [5]	Activity [6]	Activity [7]	Activity [8]	Activity [9]	IC50 [10]	IC50 [11]
C#CCN1CCN(Cc2ccc(OC(=O)N(C)C)c3ncccc23)CC1	85	Toxic	tde	Non-toxic	Toxic	Active	Non-toxic	tde	Active	42.6 µM	0.5 µM
CCN(C)C(=O)Oc1cccc([C@H](C)N(C)C)c1	–	–	tde	–	–	–	–	tde	–	–	–
C#CCN1CCN(Cc2ccc(O)c3ncccc23)CC1	–	98%	–	Non-toxic	87%	–	60%	–	–	–	–
